Experimental data collected from several papers.
Compare with care: the assays were run in different laboratories.
Target: NT-3 growth factor receptor (NTRK3, Homo sapiens, UniProt Q16288)

For `O=C(NCCCN1CCOCC1)c1ccc(Nc2ncc(Cl)c(-c3ccc(Cl)s3)n2)cc1`, the remaining binding was 46% (binding, competition with immobilised ligand; 1 µM).
`C[C@@H]1CCN(c2nccc(-c3cnn4ncccc34)n2)C1` gave a remaining binding of 70% (binding; 1 µM).
With `CSc1cccnc1N1CCN(Cc2nc3ccccc3[nH]2)CC1` the remaining binding was 83% (cell-free assay, competition with immobilised ligand; 1 µM).
The remaining binding of `COc1ncc2cc3ccccc3nc2c1C#N` is reported as 74% (cell-free assay, competition with immobilised ligand; 5 µM).
`O=C(c1ccc(Nc2nccc(-c3cc4ccccc4s3)n2)cc1)N1CCC(N2CCCC2)CC1` has a remaining binding of 71% (binding, competition with immobilised ligand; 1 µM).
The remaining binding of `Cc1cc(NC(=O)c2cccc(S(F)(F)(F)(F)F)c2)cc(-n2ccn3nc(-c4cccnc4)cc23)c1` is reported as 27.2% (cell-free assay, competition with immobilised ligand; 1 µM).
`O=C(NCC1CCOCC1)c1n[nH]cc1NC(=O)c1c(F)cccc1F` gave a remaining binding of 98% (binding, competition with immobilised ligand; 1 µM).
With `Nc1ncc2c(n1)-c1c([nH]c3ccc(C#CC4CC4)cc13)CCCC2` the remaining binding was 99% (binding, competition with immobilised ligand; 1 µM).
`CN(CCCC(F)(F)F)c1nccc(-c2cnn3ncccc23)n1` has a remaining binding of 100% (binding; 1 µM).
`CO[C@@H](C)c1c(Nc2ccc([C@H](N(C)C(=O)C3CCS(=O)(=O)CC3)C(F)(F)F)cc2)cnc2cc(Cl)nn12` has a remaining binding of 100% (cell-free assay, competition with immobilised ligand; 1 µM).
With `CNC(=O)[C@@H]1CC[C@@H](n2c(-c3ccc4cnccc4c3)nc3ccc(C(=O)NCc4cccc(C(N)=O)c4)cc32)C1` the remaining binding was 100% (binding, competition with immobilised ligand; 1 µM).
The remaining binding of `O=C(Nc1cccnn1)N1CC(C/C=C/c2cncc(Oc3ccc(C(F)(F)F)cn3)n2)C1` is reported as 85% (cell-free assay, competition with immobilised ligand; 1 µM).
For `N[C@H]1CCN(c2nccc(-c3cnn4ncccc34)n2)C1`, the remaining binding was 85% (binding; 1 µM).
`O=C(c1ccc(Nc2ncc(Cl)c(-c3cc4ccccc4s3)n2)cc1)N1CCC(N2CCCC2)CC1` has a remaining binding of 36% (binding, competition with immobilised ligand; 1 µM).
With `CN(C)c1nccc(-c2cnc3ncccn23)n1` the remaining binding was 78% (binding; 1 µM).
For `O=C(N1CCS(=O)(=O)CC1)N1C[C@H](c2ccc(OC(F)(F)F)cc2)C[C@H](c2nc(C3CC3)no2)C1`, the remaining binding was 100% (cell-free assay, competition with immobilised ligand; 1 µM).
For `Cc1cnn2ncc(-c3ccnc(N(C)C)n3)c2c1`, the remaining binding was 73% (binding; 1 µM).
`CCC(=O)N[C@H]1CC[C@@H](C(=O)N(C)c2ccc(-c3nc4ccccc4o3)cc2)C1` has a remaining binding of 32% (cell-free assay, competition with immobilised ligand; 1 µM).
The remaining binding of `CN(c1nccc(-c2cnn3ncccc23)n1)C1CC1` is reported as 100% (binding; 1 µM).
The remaining binding of `COc1cnc(Nc2cccc(S(N)(=O)=O)c2)nc1N1CCN(c2ccccc2)CC1` is reported as 61% (binding, competition with immobilised ligand; 1 µM).
The remaining binding of `CC1CCCN1c1nccc(-c2cnn3ncccc23)n1` (stereo not shown) is reported as 100% (binding; 1 µM).
With `CCN1CCN(Cc2ccc(C(=O)Nc3ccc(C)c(Oc4ccc5c(c4)CC(=O)N5)c3)cc2C(F)(F)F)CC1` the remaining binding was 68% (binding, competition with immobilised ligand; 1 µM).
